Results reported in ChEMBL document CHEMBL3045304, “Sesquiterpene lactones with potential use as natural herbicide models. 2. guaianolides” (2000).
Calls of active or inactive are those of the source.

Experiments:
[1] = tested on: Lepidium sativum; test: Stimulation of root length of Lepidium sativum at 0.1 mM or 1 mM after 5 days relative to untreated control; assay type: functional
[2] = tested on: Lactuca sativa; test: Stimulation of hypocotyl length of Lactuca sativa cv. Roman (lettuce) at 0.1 mM or 1 mM after 5 days relative to untreated control; assay type: functional
How it was run: (§1)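 Lettuce and tomato seeds, 25 per dish on filter paper, received 5 mL test solution. Incubation was 5 days in the dark at 25 °C, with four replicates per concentration. Solutions were made at 10^-3 or 10^-4 M in 10 mM MES, diluted serially, and adjusted to pH 6.0. Parallel controls were run. Results are % difference from control.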

[3] = tested on: Solanum lycopersicum; test: Stimulation of hypocotyl length of Solanum lycopersicum cv. Tres Cantos (tomato) at 0.1 mM or 1 mM after 5 days relative to untreated control; assay type: functional; how it was run: as §1
[4] = tested on: Solanum lycopersicum; test: Stimulation of germination of Solanum lycopersicum cv. Tres Cantos (tomato) at 0.1 mM or 1 mM after 5 days relative to untreated control; assay type: functional; how it was run: as §1
[5] = tested on: Lactuca sativa; test: Inhibition of hypocotyl length of Lactuca sativa cv. Roman (lettuce) at 0.1 mM or 1 mM after 5 days relative to untreated control; assay type: functional; how it was run: as §1
[6] = tested on: Allium cepa; test: Stimulation of root length of Allium cepa cv. Valenciana (onion) at 0.1 mM or 1 mM after 7 days relative to untreated control
[7] = tested on: Triticum aestivum; test: Inhibition of germination of Triticum aestivum cv. Cortex (wheat) at 0.1 mM or 1 mM after 5 days relative to untreated control; assay type: functional
How it was run: (§2)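 Wheat: 10 seeds per dish on filter paper with 5 mL test solution, 5 days in the dark at 25 °C, 10 replicates per concentration. Stock test solutions were 10^-3 or 10^-4 M in 10 mM MES, with lower levels made by dilution, all at pH 6.0. Parallel controls were run. Output is % difference from control.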

[8] = tested on: Lactuca sativa; test: Inhibition of germination of Lactuca sativa cv. Roman (lettuce) at 0.1 mM or 1 mM after 5 days relative to untreated control; assay type: functional; how it was run: as §1
[9] = tested on: Allium cepa; test: Inhibition of root length of Allium cepa cv. Valenciana (onion) at 0.1 mM or 1 mM after 5 days relative to untreated control; assay type: functional
[10] = tested on: Allium cepa; test: Inhibition of hypocotyl length of Allium cepa cv. Valenciana (onion) at 0.1 mM or 1 mM after 7 days relative to untreated control
[11] = tested on: Allium cepa; test: Inhibition of germination of Allium cepa cv. Valenciana (onion) at 0.1 mM or 1 mM after 5 days relative to untreated control; assay type: functional
[12] = tested on: Lepidium sativum; test: Inhibition of germination of Lepidium sativum at 0.1 mM or 1 mM after 4 days relative to untreated control
[13] = tested on: Solanum lycopersicum; test: Inhibition of hypocotyl length of Solanum lycopersicum cv. Tres Cantos (tomato) at 0.1 mM or 1 mM after 5 days relative to untreated control; assay type: functional; how it was run: as §1
[14] = tested on: Allium cepa; test: Stimulation of germination of Allium cepa cv. Valenciana (onion) at 0.1 mM or 1 mM after 7 days relative to untreated control
[15] = tested on: Lepidium sativum; test: Inhibition of root length of Lepidium sativum at 0.1 mM or 1 mM after 4 days relative to untreated control
[16] = tested on: Allium cepa; test: Stimulation of hypocotyl length of Allium cepa cv. Valenciana (onion) at 0.1 mM or 1 mM after 7 days relative to untreated control
[17] = tested on: Solanum lycopersicum; test: Stimulation of root length of Solanum lycopersicum cv. Tres Cantos (tomato) at 0.1 mM or 1 mM after 5 days relative to untreated control; assay type: functional; how it was run: as §1
[18] = tested on: Solanum lycopersicum; test: Inhibition of root length of Solanum lycopersicum cv. Tres Cantos (tomato) at 0.1 mM or 1 mM after 5 days relative to untreated control; assay type: functional; how it was run: as §1
[19] = tested on: Lactuca sativa; test: Stimulation of root length of Lactuca sativa cv. Roman (lettuce) at 0.1 mM or 1 mM after 5 days relative to untreated control; assay type: functional; how it was run: as §1
[20] = tested on: Lepidium sativum; test: Inhibition of hypocotyl length of Lepidium sativum at 0.1 mM or 1 mM after 4 days relative to untreated control
[21] = tested on: Triticum aestivum; test: Stimulation of germination of Triticum aestivum cv. Cortex (wheat) at 0.1 mM or 1 mM after 5 days relative to untreated control; assay type: functional; how it was run: as §2
[22] = tested on: Triticum aestivum; test: Stimulation of root length of Triticum aestivum cv. Cortex (wheat) at 0.1 mM or 1 mM after 5 days relative to untreated control; assay type: functional; how it was run: as §2
[23] = tested on: Triticum aestivum; test: Stimulation of hypocotyl length of Triticum aestivum cv. Cortex (wheat) at 0.1 mM or 1 mM after 5 days relative to untreated control; assay type: functional; how it was run: as §2
[24] = tested on: Lactuca sativa; test: Stimulation of germination of Lactuca sativa cv. Roman (lettuce) at 0.1 mM or 1 mM after 5 days relative to untreated control; assay type: functional; how it was run: as §1
[25] = tested on: Solanum lycopersicum; test: Inhibition of germination of Solanum lycopersicum cv. Tres Cantos (tomato) at 0.1 mM or 1 mM after 5 days relative to untreated control; assay type: functional; how it was run: as §1
[26] = tested on: Lepidium sativum; test: Stimulation of hypocotyl length of Lepidium sativum at 0.1 mM or 1 mM after 5 days relative to untreated control; assay type: functional
[27] = tested on: Triticum aestivum; test: Inhibition of root length of Triticum aestivum cv. Cortex (wheat) at 0.1 mM or 1 mM after 5 days relative to untreated control; assay type: functional; how it was run: as §2
[28] = tested on: Triticum aestivum; test: Inhibition of hypocotyl length of Triticum aestivum cv. Cortex (wheat) at 0.1 mM or 1 mM after 5 days relative to untreated control; assay type: functional; how it was run: as §2
[29] = tested on: Lactuca sativa; test: Inhibition of root length of Lactuca sativa cv. Roman (lettuce) at 0.1 mM or 1 mM after 5 days relative to untreated control; assay type: functional; how it was run: as §1
[30] = tested on: Lepidium sativum; test: Inhibition of germination of Lepidium sativum at 0.1 mM or 1 mM after 4 days relative to untreated control; set-up: scale not given: the % may be the effect or the level left
[31] = tested on: Lepidium sativum; test: Inhibition of germination of Lepidium sativum at 0.1 mM or 1 mM after 5 days relative to untreated control; assay type: functional
[32] = tested on: Allium cepa; test: Stimulation of germination of Allium cepa cv. Valenciana (onion) at 0.1 mM or 1 mM after 5 days relative to untreated control; assay type: functional

C=C1[C@@H]2[C@H]3OC(=O)[C@@H](CO)[C@@H]3CCC(=C)[C@@H]2C[C@H]1O
inactive: Activity [3] | Activity [4] | Activity [6] | inhibition [7] | inhibition [9] | inhibition [10] | inhibition [11] | Activity [12] | inhibition [12] | inhibition [13] | Activity [14] | Activity [16] | Activity [17] | inhibition [18] | Activity [21] | Activity [22] | Activity [23] | inhibition [25] | inhibition [27] | inhibition [28]
>40%: Activity [2] | inhibition (INH) [5]
20%: Activity [1] | inhibition (INH) [15] | Activity [19] | inhibition (INH) [29]
<20%: inhibition (INH) [8] | inhibition (INH) [20] | Activity [24] | Activity [26]

C=C1CC[C@H]2C(=C)CC[C@H]3C(=C)C(=O)O[C@@H]3[C@@H]12 [DEHYDROCOSTUSLACTONE]
inactive: Activity [3] | Activity [4] | inhibition [13] | Activity [17] | inhibition [18] | Activity [19] | inhibition [25] | inhibition [29]
20%: Activity [30] | inhibition (INH) [8] | inhibition (INH) [31] | Activity [23] | Activity [24] | inhibition (INH) [28]
>40%: Activity [1] | inhibition (INH) [7] | inhibition (INH) [15] | inhibition (INH) [20] | Activity [21] | Activity [22] | Activity [26] | inhibition (INH) [27]
<20%: Activity [2] | inhibition (INH) [5]

CC1=CC(=O)C2=C(C)C[C@H](O)[C@H]3[C@H](OC(=O)[C@@H]3C)[C@@H]12 [8ALPHA-HYDROXYACHILLIN]
<20%: Activity [3] | Activity [4] | inhibition (INH) [13] | inhibition (INH) [25]
inactive: Activity [1] | Activity [2] | inhibition [5] | Activity [6] | inhibition [7] | inhibition [8] | inhibition [9] | inhibition [10] | inhibition [11] | Activity [12] | inhibition [12] | Activity [14] | inhibition [15] | Activity [16] | Activity [17] | inhibition [18] | Activity [19] | inhibition [20] | Activity [21] | Activity [22] | Activity [23] | Activity [24] | Activity [26] | inhibition [27] | inhibition [28] | inhibition [29]

C=C1CC[C@H]2[C@H](CO)C(=O)O[C@@H]2[C@@]2(O)C(=C)[C@H](O)C[C@@H]12
<20%: inhibition (INH) [7] | Activity [21]
>40%: Activity [1] | Activity [2] | inhibition (INH) [5] | inhibition (INH) [15]
inactive: Activity [3] | Activity [4] | Activity [32] | Activity [6] | inhibition [9] | inhibition [10] | inhibition [11] | Activity [12] | inhibition [12] | inhibition [13] | Activity [16] | Activity [17] | inhibition [18] | Activity [22] | Activity [23] | inhibition [25] | inhibition [27] | inhibition [28]
20%: inhibition (INH) [8] | Activity [19] | inhibition (INH) [20] | Activity [24] | Activity [26] | inhibition (INH) [29]

C=C1C(=O)O[C@H]2[C@H]1CCC(=C)[C@]13C[C@@H](O)C(=C)[C@]21OC(C)(C)O3
20%: Activity [30] | inhibition (INH) [31] | Activity [19] | inhibition (INH) [29]
inactive: Activity [2] | Activity [3] | Activity [4] | inhibition [5] | Activity [32] | Activity [6] | inhibition [7] | inhibition [9] | inhibition [10] | inhibition [11] | inhibition [13] | Activity [16] | Activity [17] | inhibition [18] | Activity [21] | inhibition [25]
>40%: Activity [1] | inhibition (INH) [15] | inhibition (INH) [20] | Activity [26]
<20%: inhibition (INH) [8] | Activity [22] | Activity [23] | Activity [24] | inhibition (INH) [27] | inhibition (INH) [28]

C=C1CC[C@H]2[C@H](C)C(=O)O[C@@H]2[C@@]2(O)C(=C)[C@H](O)C[C@@]12O
inactive: Activity [3] | Activity [4] | Activity [32] | Activity [6] | inhibition [7] | inhibition [9] | inhibition [10] | inhibition [11] | Activity [12] | inhibition [12] | inhibition [13] | Activity [16] | Activity [17] | inhibition [18] | Activity [21] | Activity [22] | Activity [23] | inhibition [25] | inhibition [27] | inhibition [28]
<20%: Activity [1] | inhibition (INH) [15] | inhibition (INH) [20] | Activity [26]
20%: inhibition (INH) [8] | Activity [24]
>40%: Activity [2] | inhibition (INH) [5] | Activity [19] | inhibition (INH) [29]
